Broadly, the inhibition is the change of the read-out against control, counted positive when it falls.

SMILES strings stand for the structures. In all, about 290,000 compounds went through this assay and about 1,600 (0.55%) were called active. This is one part of a sample in which actives are shown more often than they occur. Values without a mark were called inactive.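 Rule for the calls: active = inhibition above the mean of all tested compounds plus 3 SD, set per campaign (cut at about 35% in these data); inactive = the rest.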

We go through 89 molecules from PubChem BioAssay AID1800 (The Scripps Research Institute Molecular Screening Center, 2009).

The test deals with Hepatitis C virus NS3 helicase. As to the kind of experiment: HCV NS3 DNA unwinding blockers – biochemical, Cy5 molecular beacon fluorescence, primary screen (AID 1800).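 Note: 0% = DMSO wells and 100% = thioflavine S control wells.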 Conditions: at 10.9 µM, stronger effect = higher value. The gist of the method:
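Test system: hepatitis C virus NS3 helicase domain fragment enzyme. Also added: annealed dual-labelled DNA beacon duplex, ATP-started. Timing: 60 min unwinding reaction at 25 °C after ATP addition. Technique: Cy5 fluorescence. Measure: % inhibition of unwinding.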
Turning to `CCNC(=O)CC1C(=O)N(c2ccc(OC)cc2)C(=O)N1CCOC` (centres undefined), the inhibition was 1.88%.
In the case of `COC(OC)c1ccnc(SCc2ccccc2Cl)n1` it was -11.3%.
In the case of `CC(=O)Oc1cccc(N2C(=O)C3CC=C(Cl)CC3C2=O)c1` (centres undefined) it was 6.02%.
For `COc1ccc(CNC(=O)c2nnn(CC(=O)Nc3cc(C)cc(C)c3)c2N)cc1` the value was -13.3%.
Turning to `Cc1cccc(C)c1-n1c(C)cc(/C=C2\C(=O)NN(c3ccccc3)C2=O)c1C`, the inhibition was 9.92%.
As for `COC(=O)c1cc(S(=O)(=O)N2CCN(c3cc(C)ccc3C)CC2)c[nH]1`, the inhibition was -25.3%.
For `Cc1ccc(CSCC(N)C(=O)O)cc1` (centres undefined) the value was 0.78%; for `O=c1nc2s/c(=C\c3ccco3)c(=O)n2nc1Cc1ccccc1`, 45.8% (active); for `CCC(C)NC(=O)C1c2ccccc2C(=O)N1Cc1ccccc1` (centres undefined), -11.1%.
For `CCn1c(C)c(C)c2cc(C(=O)N3CCN(c4cccc(C)c4C)CC3)ccc21` the value was 2.52%.
As to `O=C(c1cnc(Cl)c(Cl)c1)N1CCN(S(=O)(=O)c2ccc(F)cc2)CC1`, the inhibition is 5.16%.
For `CCOc1ccccc1/C=c1\sc2nc(-c3ccco3)nn2c1=O` the value was 27.9%.
In the case of `Cc1cccc(NC(=O)c2sc3nc(N4CCOCC4)c4c(c3c2N)CCCC4)c1` it was 18.7%.
In the case of `CS/C(=C\C(=O)c1ccco1)Nc1ccccc1Cl` it was 64.5% (active); in that of `CNS(=O)(=O)c1cccc(C(=O)NCC2CCCCC2)c1`, -9.16%.
Consider `CS(=O)(=O)c1ccc2c(c1)SC1=NC(=O)/C(=C/c3ccco3)C(=N)N12`, for which the inhibition was 39.8% (active).
For `Cc1cc(C(=O)CSc2nc(N)cc(=O)[nH]2)c(C)n1Cc1ccco1` the value was 22.4%.
For `O=C(CN1CCN(CC(=O)Nc2ccc3c(c2)OCO3)CC1)Nc1ccc(F)cc1` the value was 2%.
In the case of `O=S(=O)(NCc1ccc(Cl)cc1Cl)c1cccs1` it was 7.61%; in that of `Cc1ccc(-n2nc3c(=O)n(C(C)C(=O)NCc4ccc5c(c4)OCO5)nc(C)c3c2C)cc1` (centres undefined), 4.33%; in that of `CCCn1c(C2CCCN2c2nc(-c3ccc(C)cc3)cs2)nc2cc(Cl)c(N3CCCCC3)cc21` (centres undefined), 35.5%.
Consider `CN(c1ccccc1)c1ccc(/C=c2\s/c(=C(/C#N)C(=O)C(C)(C)C)n(Cc3ccco3)c2=O)cc1`, for which the inhibition is 37% (active).
For `Cc1cc(S(=O)(=O)N2CCOCC2)ccc1OCC(=O)N1CCOCC1` the value was -4.99%; for `O=C(COc1ccc2c(c1)CCC2)N1CCN(c2ccc(F)cc2)CC1`, -11.2%.
For `Cc1cs/c(=N\N=C\c2ccc(O)cc2)n1Cc1ccco1` the value was 3.43%; for `CCOC(=O)c1ccccc1N1C(=O)C2Sc3[nH]c(=O)sc3C(/C=C/c3ccccc3)C2C1=O` (centres undefined), 37.9% (active); for `COc1ccc(-c2cc(C(=O)N3CCN(Cc4ccc5c(c4)OCO5)CC3)on2)cc1OC`, -19.4%.
In the case of `CCOc1cc(C2C(C(=O)c3ccco3)=C(O)C(=O)N2Cc2ccccc2)ccc1O` (centres undefined) it was 9.26%; in that of `O=C(NCc1ccccn1)c1ccc2nc(-c3ccco3)c(-c3ccco3)nc2c1`, 31.3%.
Regarding `Cc1nc2ccccc2c(=O)n1NC(=O)c1ccc(Cl)c([N+](=O)[O-])c1`, the inhibition was -12.7%.
For `COc1ccc(S(=O)(=O)NCC(=O)NC2CC2)cc1OC` the value was 22.6%; for `Oc1ccc(C2Nc3cccc4cccc(c34)N2)cc1`, 9.35%.
`Cn1ncc2c(N3CCCCC3)nc(NCCCO)nc21`: the inhibition was 5.11%.
As for `COc1ccc(/C=N/OCc2ccccc2C#N)c(OC)c1`, the inhibition was -11.6%.
For `c1ccc(-c2cc(-c3nnc4sc(-c5ccccn5)nn34)[nH]n2)cc1` the value was -7.42%.
In the case of `COc1cc(NS(=O)(=O)c2ccc(NC(=S)NC(=O)c3ccccc3)cc2)nc(OC)n1` it was 11%; in that of `Cc1ccc(S(=O)(=O)NCCC(=O)Nc2cccc(S(N)(=O)=O)c2)cc1C`, -12.2%; in that of `O=C1NN(c2ccccc2)C(=O)/C1=C/c1ccc(-c2cccc(C(=O)O)c2)o1`, 54.3% (active).
Turning to `CSc1c(SCc2ccccc2)cnn(Cc2ccccc2)c1=O`, the inhibition was 48.3% (active).
In the case of `CS(=O)(=O)N1CCc2cc(C(=O)Nc3ccccc3Br)ccc21` it was 5.96%.
In the case of `CN(C)S(=O)(=O)c1cccc(-c2nn(-c3ccccc3)cc2/C=C2\SC(=S)N(CC(=O)O)C2=O)c1` it was 9.49%; in that of `O=C(Oc1ccc([N+](=O)[O-])cc1)c1ccc(Cl)c(S(=O)(=O)N2CCCCC2)c1`, 7.15%.
In the case of `COC(=O)c1cnn2c(C(F)(F)F)cc(-c3ccco3)nc12` it was 18.2%; in that of `Cc1ccc(Nc2nnc(SCc3ccccc3)s2)cc1`, -1.63%; in that of `Cc1ccc(OCC(=O)Nc2nnc(-c3ccco3)s2)cc1`, 13.6%.
Consider `Cc1ccc(/C=C/C(=O)Nc2ccc([N+](=O)[O-])c(NC(=O)/C=C/c3ccc(C)o3)c2)o1`, for which the inhibition was 46.7% (active).
As to `COC(=O)c1c(C)[nH]c(C(=O)NCCc2ccc(S(N)(=O)=O)cc2)c1C`, the inhibition is -6.64%.
Take `CN(C)c1ccc(N/C=C/C(=O)C(F)(F)F)cc1`: the inhibition was 47.6% (active).
For `CC(=O)N1c2ccc(S(=O)(=O)N(C)CC(=O)N(C)Cc3ccccc3)cc2CC1C` (centres undefined) the value was -2.38%; for `COc1cccc(NC(=O)c2ccccc2N(Cc2ccccc2)S(C)(=O)=O)c1`, 0.24%; for `COc1ccc(C(=O)CC(=O)C(=O)Nc2cc([N+](=O)[O-])ccc2OC)cc1`, 12.6%.
In the case of `Cc1ccc(C2Nc3cccc4cccc(c34)N2)cc1` it was 38.8% (active).
Turning to `CN(c1ccccc1)S(=O)(=O)c1ccc(C(=O)NCCc2ccccc2)cc1`, the inhibition was -7.81%.
For `CC(=O)Nc1ccc(C(=O)N(C2=NC(C)CS2)c2ccc(Cl)cc2)cc1` (centres undefined), the inhibition is -10.2%.
For `O=C(OCC1O[C@@H](OC(=O)c2cc(O)c(O)c(O)c2)[C@@H](OC(=O)c2cc(O)c(O)c(O)c2)[C@@H](OC(=O)c2cc(O)c(O)c(O)c2)[C@@H]1OC(=O)c1cc(O)c(O)c(O)c1)c1cc(O)c(O)c(O)c1` (some centres undefined) the value was 63.6% (active); for `O=c1c(-c2cccc(Cl)c2)c[nH]n1-c1ccccc1`, 4.7%; for `COc1cc(/C=C2/C(=O)NN(c3cccc(Cl)c3)C2=O)cc(Br)c1O`, 64.2% (active).
On to `COC(=O)COc1ccc2c(c1C)O/C(=C\c1ccco1)C2=O`, for which the inhibition was 90.2% (active).
For the molecule `O=c1c2c(-c3ccccc3)ccnc2[nH]n1-c1ccccc1`, the inhibition was 47.7% (active).
For `Cc1ccc(-c2nn(-c3ccccc3)cc2/C=N/NC(=O)c2ccc3c(c2)OCO3)cc1` the value was 3.37%; for `CCOC(=O)c1c(N)nn(C(=O)c2ccccc2)c1-c1ccccc1`, -7.63%.
For `COc1ccc(C2C3=C(CCCC3=O)N(CC(=O)O)C3=C2C(=O)CCC3)cc1` the value was 2.66%.
Regarding `Cc1cc(N2C(=O)C(O)=C(C(=O)c3ccc(C)o3)C2c2ccc(OCc3ccccc3)cc2)no1` (centres undefined), the inhibition was 87.7% (active).
For `COc1ccc2oc(C(=O)NCC(Cc3ccccc3)N(C)C)c(C)c2c1` (centres undefined) the value was -39.7%.
With `CCCOc1ccc(C2C(C(=O)c3ccc(C)o3)=C(O)C(=O)N2CCCn2ccnc2)cc1` (centres undefined), the inhibition was -15.3%.
For `CCOc1ccc2sc(NS(=O)(=O)c3ccc(N)cc3)nc2c1` the value was -15.8%; for `CCOc1ccc(S(=O)(=O)N2CCC(C(=O)NCc3ccccn3)CC2)cc1Cl`, 4.14%; for `O=C(CCCN1CCc2[nH]c3ccc(F)cc3c2C1)c1ccc(F)cc1`, -45%.
For the molecule `COCn1c(C(O)c2ccccc2)cc2ccccc21` (centres undefined), the inhibition is -4.17%.
On to `Nc1c(C(=O)c2cccs2)sc2nsc(SCCN3CCCCC3)c12`, for which the inhibition was -21.1%.
In the case of `CCSc1nsc(NC(=O)Nc2ccccc2OC)n1` it was -3.36%.
For `COc1cccc(CNC(=O)c2cccnc2Sc2ccc(Cl)cc2)c1` the value was -6.66%; for `O=C(Oc1ccc(C(=S)N2CCOCC2)cc1)c1ccc(F)cc1`, -0.77%.
With `COc1ccc(OC)c(-n2nnnc2SCC(=O)Nc2cc(C)ccc2OC)c1`, the inhibition is -1.59%.
As for `Cc1ccc(Nc2ncnc3c2cnn3C)c(C)c1`, the inhibition was 5.11%.
Consider `Cc1ccc(-c2ccnc3[nH]n(-c4ccccc4)c(=O)c23)cc1`, for which the inhibition was 15.7%.
With `COc1cccc(C(=O)CC(=O)C(=O)Nc2ccc([N+](=O)[O-])cc2C)c1`, the inhibition was 37.6% (active).
In the case of `COC1=C/C(=C/c2c(N)n3nc(CC(=O)N4CCOCC4)sc3nc2=O)C=CC1=O` it was 13.6%.
In the case of `Cc1nn(CC(=O)Nc2ccc(F)cc2)c(=O)c2ccccc12` it was 17.6%; in that of `O=C(CCCN1C(=O)/C(=C/c2ccco2)SC1=S)Nc1ccccc1`, 34.7%.
For `CN(C(=O)COC(=O)c1cc(-c2ccco2)nc2ccccc12)C1CCS(=O)(=O)C1` (centres undefined) the value was 20.9%; for `COc1ccc(C)cc1N(CC(=O)N1CCCC1)S(=O)(=O)c1ccccc1`, 21%; for `Cc1ccc(SC(CC(=O)c2ccc(C(C)(C)C)cc2)C(=O)O)cc1` (centres undefined), 44.4% (active).
As to `COc1ccc(C)cc1NC(=O)NCCCCc1ccccc1`, the inhibition is 2.02%.
For `COc1ccc(NC(=O)CCC(=O)Nc2cc(OC)c(NC(=O)c3ccco3)cc2OC)c(OC)c1` the value was 7.66%; for `Cc1ccc(S(=O)(=O)NCCC(c2ccccc2)c2ccccc2)cc1C(=O)O`, 38.8% (active); for `Cc1ccc(-c2n[nH]c(=S)n2/N=C/c2cc3c(cc2[N+](=O)[O-])OCO3)cc1`, 8.58%.
In the case of `Cc1ccc(C)c(S(=O)(=O)N2CCCOC2CNC(=O)C(=O)NC2CCCCC2)c1` (centres undefined) it was 8.68%; in that of `S=C(NCCc1ccccc1)N1CCCCC1`, 40.9% (active).
